CHRM4 antagonist: CHRM4 antagonism in calcium assay | CHO-hM4 cells, ACh EC80, Fluo-8 calcium fluorescence | P08173 | inhibition, % at 3 µM | actives 0.73% (n = 360,000) | AID 624125;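 active = inhibition above its plate's cutoff, the mean inhibition of sample wells plus 3 SD, cut at about 27% in these data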
CHRM5 agonist: agonists of human muscarinic M5 receptor (CHRM5) | P08912 | activation, % at 3 µM | actives 0.19% (n = 360,000) | AID 624037 | CHO-K1 hM5 cells, Fluo-8 calcium fluorescence; 0% DMSO wells, 100% maximal acetylcholine response;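 active = activation above the run's mean over test compounds plus 3 SD, cut at about 23% in these data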;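 note: signal is peak over basal fluorescence ratio across the kinetic read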
Target sequence (P08912 whole entry, looked up): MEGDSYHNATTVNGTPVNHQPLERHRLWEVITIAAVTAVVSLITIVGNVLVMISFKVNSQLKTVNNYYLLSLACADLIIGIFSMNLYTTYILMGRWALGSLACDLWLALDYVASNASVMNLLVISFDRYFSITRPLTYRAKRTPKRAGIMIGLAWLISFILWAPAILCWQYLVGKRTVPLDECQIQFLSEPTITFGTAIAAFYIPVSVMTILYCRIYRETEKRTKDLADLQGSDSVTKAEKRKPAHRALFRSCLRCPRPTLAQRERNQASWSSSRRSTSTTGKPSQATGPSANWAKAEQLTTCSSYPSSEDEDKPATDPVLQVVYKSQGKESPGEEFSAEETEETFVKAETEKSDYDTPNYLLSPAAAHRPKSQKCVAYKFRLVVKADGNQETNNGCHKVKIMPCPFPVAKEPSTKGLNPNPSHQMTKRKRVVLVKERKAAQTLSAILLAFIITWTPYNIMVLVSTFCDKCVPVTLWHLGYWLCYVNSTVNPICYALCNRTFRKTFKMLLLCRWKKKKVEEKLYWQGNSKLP
M5 antag: blocks acetylcholine activation of human M5 receptor; P08912; CHO-hM5 cells, Fluo-8 calcium fluorescence, ACh EC80; inhibition, % at 3 µM; actives 0.59% (n = 360,000);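 active = inhibition above a per-plate cutoff, the mean of that plate's test compounds plus 3 SD, cut at about 27% in these data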
CHRM4 PAM: CHRM4 positive allosteric modulation; AID 624126; actives 0.4% (n = 360,000); P08173; CHO-K1 hM4/Gqi5, Fluo-8 calcium fluorescence, ACh EC20; 0% = ACh EC20, 100% = maximal ACh; activation, % at 3 µM;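 active = activation above its plate's cutoff, the mean activation of sample wells plus 3 SD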
M4 ag: CHRM4 agonism in calcium assay; P08173; CHO-K1 hM4/Gqi5, Fluo-8 calcium fluorescence; vehicle 0%, full acetylcholine response 100%; activation, % at 3 µM; actives 0.14% (n = 360,000);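 active = activation above the run mean over all test wells plus 3 SD, cut at about 32% in these data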;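 note: peak over basal fluorescence ratio per well then scaled between controls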
CHRM5 PAM: CHRM5 positive allosteric modulation; CHO-K1 hM5, Fluo-8 calcium, ACh EC20 PAM; 0% = ACh EC20, 100% = ACh EC100; activation, % at 3 µM; actives 0.3% (n = 360,000);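 active = activation above the run cutoff, the mean activation of all test compounds plus 3 SD, cut at about 18% in these data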
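system = human M5 receptor in CHO-K1 cells | reagent = EC20 acetylcholine as agonist stimulus | compound dosing = single-point, 3 µM nominal | incubation = Fluo-8 loading 80 min at 37 °C plus 30 min room temperature | detection = Fluo-8 calcium dye fluorescence, kinetic read | benchmarks = low control EC20 acetylcholine (0%), high control EC100 acetylcholine (100%)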
A number is an active result; . = inactive. Hits are enriched below; roughly 1.9% of the tested compounds scored in any of these assays.

SMILES	CHRM4 antagonist	CHRM5 agonist	M5 antag	CHRM4 PAM	M4 ag	CHRM5 PAM
Cc1ccc(NC(=O)CS(=O)CC(=O)N(C(C)C(=O)NC2CCCCC2)C(C)(C)C)cc1 (stereo unspecified)	.	.	28	.	.	.
O=C(CSc1nc2ccccc2o1)Nc1ccc(N2CCOCC2)c(Cl)c1	.	.	28	.	.	.
COc1ccc(CN2CCN(C(=O)CC(C)C)CC2)cc1OC	.	.	.	.	.	.
CCOC(=O)CSc1ccc(C(=O)NCCCN2CCOCC2)cc1[N+](=O)[O-]	27	.	.	.	.	.
O=C(NC(Cc1ccccc1)C(=O)O)/C(=C\c1ccc(Br)cc1)NC(=O)c1ccc(Br)o1 (stereo unspecified)	.	.	.	.	.	.
C=CCSC(=C(C#N)C#N)c1cc2c([nH]1)CCCC2	.	.	.	.	.	.
Cc1cccc(N2C(=O)c3cccc4cccc(c34)C2=O)c1	.	.	.	.	.	.
CCOC(=O)c1c(NC(=O)c2ccc(S(=O)(=O)N3CCOCC3)cc2)sc2c1CCN(C)C2	.	.	.	19	.	.
O=C(CCc1nnc(-c2ccccc2)o1)c1ccc(Cl)cc1	.	.	.	33	.	.
Cc1cc(C)n(-c2ccc(C(=O)Nc3cccc(S(=O)(=O)N(C)C)c3)cc2)n1	.	.	.	.	.	.
OC(CC#CCN1CCOCC1)(c1ccccc1)c1ccccc1	.	.	.	.	.	.
CC1(C(=O)NS(=O)(=O)c2ccccc2Cl)CCN1C(=O)C1(c2ccc(Cl)cc2)CCC1 (stereo unspecified)	.	.	.	.	.	.
Nc1c(C(=O)CSc2n[nH]c(-c3ccccc3)n2)c(=O)[nH]c(=O)n1C1CC1	.	.	.	23	.	.
CCN(CC)c1ccc(/C=C/c2cc(-c3ccccc3)c3ccccc3n2)cc1	30.8	.	.	.	.	.
CC(=O)N1c2ccc(S(=O)(=O)N3CCCC3C(=O)Nc3ccc(C)cc3)cc2CC1C (stereo unspecified)	.	.	.	.	.	.
Cn1c(SCc2c(Cl)cccc2Cl)nnc1-c1ccc2nonc2c1	.	.	.	26	.	.
CCCCOC(=O)CSc1nc(N)c(C#N)c(-c2ccc(OCC)cc2)c1C#N	.	.	.	.	.	.
CN(C)c1ccc(/C=C/C(=O)c2cccc(Br)c2)cc1	63.1	78.0	56.8	.	349.2	.
O=C(CCN1CCc2ccccc2C1)Nc1ccccc1	.	.	.	.	.	35
CN(C)Cc1ccccc1CCc1ccccc1	31	.	30	.	.	.
Cc1ccc(NC(=O)c2ccccc2NS(=O)(=O)c2ccc(Cl)s2)cc1S(=O)(=O)N1CCOCC1	.	.	31.8	.	.	.
c1ccc(OCc2ccc(CCCN3CCOCC3)cc2)cc1	.	.	.	.	.	.
c1ccc(-c2nnc(-c3ccccc3)o2)cc1	.	.	.	.	.	.
CN(C)CC/C=C1/c2ccc(F)cc2Sc2ccc(Cl)cc21	100	.	99	.	.	.
CC(C)(C)NC(=O)CN(Cc1cccs1)C(=O)CNS(=O)(=O)c1ccc(F)cc1	.	.	.	.	.	.
SMILES	CHRM4 antagonist	CHRM5 agonist	M5 antag	CHRM4 PAM	M4 ag	CHRM5 PAM
C(#CCN1CCCC1)CC(c1ccccc1)c1ccccc1	69	.	75	.	.	.
CSc1nc(SC(C)C(=O)O)c2c3c(sc2n1)COC(C)(C)C3 (stereo unspecified)	.	.	.	.	.	.
CC(NC(=O)Cn1ccsc1=N)C12CC3CC(CC(C3)C1)C2 (stereo unspecified)	.	.	.	.	.	.
C=CCNC(=O)CSc1nnc(-c2ccccn2)n1Cc1ccccc1	.	.	.	.	.	22
COc1ccc(CN2CCN(C(=O)CC(C)C)CC2)c2ccccc12	.	.	.	.	.	42
C[C@H]1CN([C@@H](C)CO)C(=O)Cc2cc(NC(=O)CCC(F)(F)F)ccc2O[C@H]1CN(C)S(=O)(=O)c1ccc(Cl)cc1	36.3	.	.	.	.	.
O=C(CSc1nc2ccccc2o1)N1c2ccccc2Sc2ccc(C(F)(F)F)cc21	.	.	.	.	.	.
O=C(C[C@H]1C/C=C/CC[C@H](Cc2ccc(F)cc2)C(=O)O[C@H](c2ccccc2)CNC1=O)NCCO	.	.	.	.	.	.
Cc1nc(-c2cc(-c3nc(-c4ccc(C(C)(C)C)cc4)no3)no2)cs1	27.9	.	.	.	.	.
CCc1nc2ccc(C(=O)NCc3ccccc3OC)cn2c1N(C)Cc1ccc(OC)cc1	.	.	.	.	.	.
Cc1cccc(N2CC(O)(c3cccs3)[N+]3=C2CCCC3)c1C (stereo unspecified)	30	.	.	.	.	.
CCNc1ccc(Br)cc(C(=O)/C=C/c2ccc(Cl)cc2Cl)c1=O	40	.	.	.	.	.
O=C(O)CSCC(=O)Nc1ccccc1SCCS(=O)(=O)c1ccc(Cl)cc1	.	.	.	.	.	.
CCOC(=O)c1cnc2c(C)cc(Cl)cc2c1N1CCN(C)CC1	.	.	.	.	.	.
O=C(N/C(=C/c1ccc(Cl)cc1)c1nc2ccccc2[nH]1)c1ccco1	.	.	.	.	.	.
C[C@H](NC(=O)Nc1ccccc1F)C(=O)O	.	.	.	.	.	.
CC(=O)O[C@H]1[C@@H](O)[C@H](O)[C@H](Oc2c(O)c(C)c3c4c2[C@@H](C)CC[C@@H]4[C@@H](C)C[C@@H]3C=C(C)C)O[C@H]1C	.	.	.	.	.	.
CCN(C(=O)COC(=O)c1ccccc1Oc1ccccc1)c1c(N)n(Cc2ccccc2)c(=O)[nH]c1=O	.	.	.	25	.	.
N#Cc1ccc(CSc2ccc(S(=O)(=O)N3CCCCCC3)cn2)cc1	.	.	.	.	.	.
O=C(Nc1ccc(Cl)c([N+](=O)[O-])c1)C(Sc1ccccc1)c1ccccc1 (stereo unspecified)	.	.	30	.	.	.
O=C(NC(=S)Nc1ccccc1N1CCCCC1)c1ccccc1	.	.	.	18.2	.	18.7
CCN(CC)c1ccc(C(=C2C=CC(=[N+](CC)CC)C=C2)c2ccccc2)cc1	98.7	30.3	84.9	.	66.1	.
Cc1cc(C)c(S(=O)(=O)c2ccc(Cl)cc2)c(Cl)n1	.	.	.	.	.	.
O=C(CSc1ccc([N+](=O)[O-])cc1)Nc1nnc(C2CC2)s1	.	.	.	.	.	.
Cc1ccc(N2CN(CCc3ccccc3)CNC2=S)cc1	.	.	.	14	.	.
Cc1ccc(OCCN2CCN(c3ncnc4sc(C)c(C)c34)CC2)cc1	.	.	32	.	.	.

Screening data as filed in PubChem BioAssay.
